Activity calls are given as the source filed them. No cut-off for these calls is given here.

This note sets out measurements from ChEMBL document CHEMBL4359917, “Design, synthesis, and biological evaluation of novel benzodiazepine derivatives as anticancer agents through inhibition of tubulin polymerization in vitro and in vivo” (Eur J Med Chem, 2019).

Assay [1] has as its system A549. Put plainly: Induction of apoptosis in human A549 cells assessed as early apoptotic cells at 5 nM after 24 hrs by annexin V-FITC/propidium iodide staining based flow cytometry (reference value: 0.19 %). It counts as functional. Summed up: (§1)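 A549 cells treated at 1, 5 or 10 nM for 24 or 48 h, then analysed by flow cytometry. Quadrants: upper left necrotic, upper right late apoptotic, bottom left live, bottom right early apoptotic. Three experiments; representative results shown.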
(In general: In flow cytometry, cells or beads pass a laser one at a time.)

For assay [2], the system named is A549. Put plainly: Induction of apoptosis in human A549 cells assessed as early apoptotic cells at 10 nM after 48 hrs by annexin V-FITC/propidium iodide staining based flow cytometry (reference value: 0.19 %). The assay is classed as functional. The procedure, abridged: as §1
Assay [3] concerns A549. Put plainly: Induction of apoptosis in human A549 cells assessed as late apoptotic cells at 10 nM after 48 hrs by annexin V-FITC/propidium iodide staining based flow cytometry (reference value: 0.02 %). The assay is classed as functional. The procedure, abridged:
as §1

Assay [4] has as its system A549. The assay can be described thus: Cell cycle arrest in human A549 cells assessed as increase in cell accumulation at G2/M phase at 1 to 10 nM by RNase/propidium iodide staining based flow cytometry analysis. The assay is classed as functional. Conditions: TDE = time-dependent effect.
For assay [5], the system named is A549. The assay can be described thus: Induction of apoptosis in human A549 cells assessed as late apoptotic cells at 10 nM after 24 hrs by annexin V-FITC/propidium iodide staining based flow cytometry (reference value: 0.02 %). It counts as functional. Summed up: as §1
In a further assay the test system is HeLa. The assay can be described thus: Antiproliferative activity against human HeLa cells assessed as cell growth inhibition measured after 48 hrs by MTT assay. It counts as functional, cell-based. The procedure, abridged: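 Cancer cell lines exposed to compounds for 48 h; viability read by MTT assay. IC50 reported as mean ± SD from at least three independent experiments.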
(In general: Formazan colour is commonly taken as a measure of viable cells.)

The next assay deals with Tubulin (Sus scrofa, UniProt P02554+P02550). The assay can be described thus: (§2) Inhibition of porcine brain tubulin polymerization assessed as decrease in fluorescence intensity measured every 60 sec for 90 mins in presence of GTP by DAPI staining based fluorescence assay. The procedure, abridged:
(§3)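 Purified unpolymerised tubulin in reaction buffer incubated at 37 °C without or with compound at 0.75-7.5 µM. Polymerisation was followed as a rise in fluorescence intensity, and IC50 was derived. Performed three times.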

A further assay has as its target Tubulin (Sus scrofa) (UniProt P02554+P02550). The assay is described as §2. The procedure, abridged: as §3
For assay [6], the system named is A549. Put plainly: Disruption of microtubule organization in human A549 cells assessed as microtubule spindle shrunk at 1 to 10 nM measured after 24 hrs by immunofluorescence laser confocal microscopy analysis. The assay is classed as functional, cell-based. Summed up: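 A549 cells plated in confocal dishes and exposed to DMSO or compound at 1, 5 or 10 nM for 24 h. Cells were fixed, immunostained for microtubules and imaged by laser confocal microscopy. Performed three times.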

The subject of assay [7] is A549. Put plainly: Induction of apoptosis in human A549 cells assessed as necrotic cells at 5 nM after 48 hrs by annexin V-FITC/propidium iodide staining based flow cytometry (reference value: 0.03 %). It counts as functional. The procedure, abridged:
as §1

Tubulin (Sus scrofa), sequence (P02550 whole entry, looked up): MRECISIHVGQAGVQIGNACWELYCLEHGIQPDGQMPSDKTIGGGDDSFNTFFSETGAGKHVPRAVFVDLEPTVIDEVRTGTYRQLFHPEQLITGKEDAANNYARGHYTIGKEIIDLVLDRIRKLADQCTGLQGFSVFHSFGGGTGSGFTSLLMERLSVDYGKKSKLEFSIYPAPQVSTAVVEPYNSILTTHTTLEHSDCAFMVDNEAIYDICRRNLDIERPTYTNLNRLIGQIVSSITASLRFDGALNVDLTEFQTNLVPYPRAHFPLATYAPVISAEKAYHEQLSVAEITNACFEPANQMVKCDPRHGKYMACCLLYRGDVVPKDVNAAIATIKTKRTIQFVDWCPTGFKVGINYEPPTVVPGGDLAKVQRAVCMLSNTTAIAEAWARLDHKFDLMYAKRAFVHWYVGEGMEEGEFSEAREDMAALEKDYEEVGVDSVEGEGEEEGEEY
Tubulin (Sus scrofa), sequence (P02554 whole entry, looked up): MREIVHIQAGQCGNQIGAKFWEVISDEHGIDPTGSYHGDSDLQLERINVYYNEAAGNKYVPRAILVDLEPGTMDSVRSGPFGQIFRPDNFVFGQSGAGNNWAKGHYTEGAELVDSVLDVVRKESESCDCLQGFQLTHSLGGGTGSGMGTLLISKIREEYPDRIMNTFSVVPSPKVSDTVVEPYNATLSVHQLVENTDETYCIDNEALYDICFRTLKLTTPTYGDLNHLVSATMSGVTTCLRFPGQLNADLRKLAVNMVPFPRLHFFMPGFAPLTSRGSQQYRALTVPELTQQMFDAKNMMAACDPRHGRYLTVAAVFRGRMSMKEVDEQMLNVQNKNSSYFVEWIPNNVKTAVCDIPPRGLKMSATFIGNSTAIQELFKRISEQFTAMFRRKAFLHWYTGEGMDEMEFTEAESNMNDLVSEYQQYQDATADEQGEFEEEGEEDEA

Take `COc1ccc2c(c1O)NC(=O)CN=C2c1cc(OC)c(OC)c([Se]C)c1`: the Activity is 13.15% with A549 [1]; 65.4% in the assay on A549 [2]; 19.15% with A549 [3]; “Tde” in the assay with A549 [4]; 0.13% in the assay on A549 [5]; 2.28% with A549 [7]. The IC50 (in general, the concentration that gives 50% inhibition) in the assay with HeLa amounted to 8.3 nM; on Tubulin it was 1650 nM. In addition, the inhibition entry at Tubulin (Sus scrofa) is “Dose-dependent effect”. The result in the assay on A549 [6] was Active.
